Data on one compound can be found in ChEMBL document CHEMBL1141579, “Synthesis, cytostatic, and antiviral activity of novel 6-[2-(dialkylamino)ethyl]-, 6-(2-alkoxyethyl)-, 6-[2-(alkylsulfanyl)ethyl]-, and 6-[2-(dialkylamino)vinyl]purine nucleosides” (Bioorg Med Chem, 2008).

Series [1] deals with HL-60. Put plainly: Cytostatic activity against human HL60 cells ATCC CCL 240 assessed as growth reduction after 72 hrs. It counts as functional, cell-based. The note with it: HL-60, 72 h. A digest of the protocol: (§1)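 Cells grown in RPMI 1640 with foetal calf serum in 24-well plates. Counted in a haematological analyzer 72 h after drug addition. Inhibition expressed as IC50.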

The test system of series [2] is HL-60. Nature of the series: Cytostatic activity against human HL60 cells ATCC CCL 240 assessed as cell viability by XTT test. In kind it is functional, cell-based. In outline: (§2)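 Cell viability quantified by the XTT spectrophotometric assay. Inhibition expressed as IC50.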
Series [3] has as its system HL-60. Put plainly: Cell cycle arrest in human HL60 cells assessed as accumulation in G2/M phase at 14 uM relative to control. It counts as functional. In outline:
(§3)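 HL-60 cells treated at the stated concentration, then fixed in ethanol. Stained with propidium iodide in buffer containing RNase A and analysed by flow cytometry. Result given as the ratio of the treated to the control cell fraction in each phase (G1, S, G2/M).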

The next series has as its system L1210. Put plainly: Cytostatic activity against mouse L1210 cells ATCC CCL219 assessed as growth reduction after 72 hrs. In kind it is functional, cell-based. The note with it: L1210, 72 h. In outline: as §1
Series [4] concerns CCRF-CEM. Nature of the series: Cytostatic activity against human CCRF-CEM cells ATCC CCL 119 assessed as cell viability by XTT test. It counts as functional, cell-based. In outline:
as §2

For series [5], the system named is HL-60. Put plainly: Cell cycle arrest in human HL60 cells assessed as accumulation in G1 phase at 14 uM relative to control. In kind it is functional. A digest of the protocol:
as §3

The nature of series [6]: Cytotoxicity against human Huh7 cells harboring con1 replicon after 3 days by MTT assay. In kind it is cell-based, Huh-7. A digest of the protocol: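 Con-1 replicon-bearing Huh-7 cells were seeded at 8 · 10^3 cells per well in medium without Geneticin. Compound was serially diluted in 100% DMSO and added 1:200, giving 0.5% DMSO final. Cells were incubated at 37 C for 3 days. Toxicity was read at the end, in duplicate (N = 2).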

Series [7] relates to HL-60. Nature of the series: Cell cycle arrest in human HL60 cells assessed as accumulation in S phase at 3.5 uM relative to control. In kind it is functional. A digest of the protocol: as §3
Series [8] has as its system HL-60. Put plainly: Cell cycle arrest in human HL60 cells assessed as accumulation in G1 phase at 3.5 uM relative to control. It counts as functional. A digest of the protocol:
as §3

Series [9] deals with HL-60. Nature of the series: Cell cycle arrest in human HL60 cells assessed as accumulation in G2/M phase at 3.5 uM relative to control. It counts as functional. In outline:
as §3

For series [10], the system named is HL-60. Nature of the series: Cell cycle arrest in human HL60 cells assessed as accumulation in S phase at 14 uM relative to control. It counts as functional. A digest of the protocol: as §3
The next series deals with Hepatitis C virus. Nature of the series: Antiviral activity against HCV 1b Con1 replicon in Huh7 cells. It counts as functional, organism-based, Hepatitis C virus subtype 1b. To be noted: Huh-7. A digest of the protocol:
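Con-1/lucneo replicon cells seeded at 8 × 10^3 per well in medium without Geneticin. Compounds serially diluted in DMSO and added 1:200 (0.5% DMSO final). Incubated 3 days at 37 C. Cells lysed and luciferase activity read by luminometer. EC50 by non-linear regression, N = 2.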

The test system of series [11] is CCRF-CEM. Nature of the series: Cytostatic activity against human CCRF-CEM cells ATCC CCL 119 assessed as growth reduction after 72 hrs. In kind it is functional, cell-based. A digest of the protocol: as §1

Consider `CCCCN(CCCC)CCc1ncnc2c1ncn2[C@@H]1O[C@H](CO)[C@@H](O)[C@H]1O`, for which the IC50 in the series with HL-60 [1] is 5.3 µM; in the series with HL-60 [2], 13.8 µM; in the series on L1210, 4.4 µM; with CCRF-CEM [4] it was 4.59 µM; in the series on CCRF-CEM [11], 6.4 µM. The Activity in the series on HL-60 [3] was 0.64; in the series with HL-60 [5], 1.51; in the series with HL-60 [7], 1.15; in the series with HL-60 [8], 0.85; with HL-60 [9], 0.93; in the series on HL-60 [10], 0.68. Also, the CC50 at 72 h in series [6] turned out to be 37 µM. The EC50 with Hepatitis C virus is 5.6 µM.
